# MC4R barr agon: human MC4R agonism via beta-arrestin | P32245 | U2OS MC4R beta-arrestin complementation, luminescence; percent of melanotan II response, DMSO zero | activation, % at 8.9 µM | 0.98% of 360,000 active | AID 540308;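 active means activation above a per-plate cutoff, the mean activation of sample wells on that plate plus 3 SD, cut at about 8% in these data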
# MC4R antagonist: human MC4R antagonism in cAMP assay; P32245; MC4R-expressing cells, MTII-stimulated cAMP, LANCE TR-FRET; inhibition, % at 6.5 µM; 0.48% of 360,000 active;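 active means inhibition above its plate's cutoff, the mean of tested wells on that plate plus 3 SD, cut at about 29% in these data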;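 further: 0% = Melanotan II alone and 100% = Melanotan II plus saturating MCL0020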
#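 Assay system: U2OS-MC4R stable cell line; Also added: Melanotan II; Technique: Eu-cAMP/anti-cAMP TR-FRET, emission 671 nm; Times: 30-min compound, 1-h challenge, 1-h detection, room temperature.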
# Beta cell apopt: blocks beta cell apoptosis; INS-1E cytokine-induced death, ATP luminescence, 48 h; percent of positive-control rescue, neutral wells zero; protection from apoptosis, % (test concentration not listed); 0.8% of 300,000 active;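 active means Every replicate reaches about 75%, or at least half do and their mean reaches it too, limit read from the data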;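 further: 0% = cytokine-treated negative control wells and 100% = positive control rescue; higher means more ATP so stronger rescue from cytokine killing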
# ANO1 block: inhibitors of mouse TMEM16A calcium-activated chloride channel. HEK293 TMEM16A/YFP iodide influx fluorescence, ionomycin. normalized B-score (activity score, 25-100; higher = stronger inhibition) at 10 µM. 1.2% of 310,000 active;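 active means ratio plate-corrected score three or more library SD toward inhibition, starting fluorescence score within five deviations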;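 further: score derived from kinetic fluorescence span divided by baseline fluorescence per well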
# CSC inhib: cancer stem cell inhibition; inhibition, % at 7.5 µM; 1.1% of 300,000 active; cancer stem cell-like cells viability, luminescence; in the data active means inhibition above about 75%; tested in HMLE shEcad cells
# TMEM16A act: activators or potentiators of mouse TMEM16A chloride channel. Q8BHY3. HEK293 TMEM16A/YFP-H148Q/I152L, iodide quench fluorescence; stronger effect = lower value. B-score at 10 µM. 0.3% of 340,000 active;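 active means fluorescence-ratio B-score plate-corrected deviation score at least 3 library SD below zero, with starting fluorescence score within 5 deviations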;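 further: channel opened by trigger with iodide after compound preincubation; score built on the fluorescence ratio of max minus min over baseline; more negative score means more quench and so TMEM16A activation or potentiation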
# * = called active by the depositor; i = inactive; nt = no result given. A selection: hits, their analogues and other compounds. The true share with any hit is near 3.8%.
SMILES,MC4R barr agon,MC4R antagonist,Beta cell apopt,ANO1 block,CSC inhib,TMEM16A act
NS(=O)(=O)c1cccc(NC(=O)c2cncc(Br)c2)c1,-2,-10,-9,i,-4,i
Cc1ccc2nc(NC(=O)c3ccccn3)sc2c1,-3,27,79*,i,84*,i
O=C(Nc1cc(Cl)ccc1Cl)P(=O)(O)c1ccccc1,-2,-2,nt,nt,nt,i
COC(=O)c1c(C(=O)OC)c(-c2ccc(Br)cc2)n2c1CS(=O)C2 (stereo unspecified),0,-5,-2,i,-3,i
CCOc1ccc(-n2c(C)cc(/C=C3/C(=N)N4C(=NC3=O)SN=C4S(C)(=O)=O)c2C)cc1,1,7,-3,i,20,-6.3*
OC(COc1ccc2ccccc2c1Br)Cn1cnc(-c2ccccc2)c1 (stereo unspecified),-1,18,3,i,101*,i
O=C(C#Cc1ccccc1)Nc1cccc(F)c1,0,-10,97*,i,114*,i
O=C(CNc1cccc2ccccc12)N/N=C/c1ccc([N+](=O)[O-])o1,-2,-1,118*,i,13,i
O=C(O)c1ccccc1OC(C(=O)Nc1cc(Cl)cc(Cl)c1)c1ccccc1 (stereo unspecified),9.3*,2,17,i,7,i
Cn1ccsc1=NC(=O)c1ccc(S(C)(=O)=O)cc1,-2,0,nt,i,-2,i
CCC(C)C(NC(=O)C1CCC(C)CC1)C(=O)NC(C(=O)OC)C(C)C (stereo unspecified),2,-5,-7,i,-8,i
Cc1ccc(NC(=S)N/N=C/c2c(Cl)cccc2Cl)c(C)c1,-1,-18,41,i,101*,i
Cc1ccc(-c2nc(NC(=O)c3nn(C)cc3[N+](=O)[O-])sc2C)cc1,-1,-28,116*,i,nt,i
O=C(Nc1ccc(NC(=O)c2cccs2)cc1)c1cccs1,3,12,0,i,-5,i
O=C(Nc1cccc(F)c1)c1cc(S(=O)(=O)NCCC2=CCCCC2)ccc1F,-1,1,1,i,21,i
Cc1cccc(C)c1NC(=O)c1nc(S(=O)(=O)Cc2ccccc2)ncc1Cl,-6,-1,nt,i,nt,i
COc1cc(/C=C2/SC(=S)N(CC(=O)O)C2=O)ccc1OC(=O)c1ccco1,-2,5,5,i,1,-5.3*
CCc1ccc(-c2cc(C)no2)cc1S(=O)(=O)N1CCC(C)CC1,-1,-3,0,25*,-15,i
O=C(CN(c1ccccc1Cl)S(=O)(=O)c1ccccc1)NCc1ccccc1,-1,4,nt,nt,nt,i
CC[C@@H]1CC=C[C@H]2[C@H]1C(=O)N(Cc1ccccc1)[C@H]2c1ccc(OC)c(Cl)c1,1,7,4,i,77*,i
CCOc1ccccc1NC(=O)Nc1ccc2c(c1)OCO2,-2,-5,2,i,8,i
CN(C(=O)COC(=O)c1ccc2c(c1)OCCO2)C1CCCCC1,-1,6,nt,nt,nt,i
O=C(O)c1cccc(NC(=O)c2ccc3c(c2)C(=O)N(C2CCCCC2)C3=O)c1,-4,4,2,i,-18,i
CCOc1cc(/C=C2\N=C(SCC)SC2=O)cc([N+](=O)[O-])c1OC(C)=O,-3,7,-15,100*,7,i
COc1ccc(Br)cc1C(C[N+](=O)[O-])c1c(N)n(C)c(=O)n(C)c1=O (stereo unspecified),-1,-3,44,i,83*,i
SMILES,MC4R barr agon,MC4R antagonist,Beta cell apopt,ANO1 block,CSC inhib,TMEM16A act
O=C(c1ccc(-c2ccccc2)cc1)C1CCCN(Cc2ccncc2)C1 (stereo unspecified),-2,0,12,100*,34,i
COc1ccc(C(=O)/C=C/c2ccc(OC)c(CN3CCOCC3)c2)cc1,-4,6,-30,i,15,i
Cn1c(=O)n(C)c2cc(NS(=O)(=O)c3ccc(C(C)(C)C)cc3)ccc21,-3,-14,49,25*,-8,i
O=C(Nc1ccc(Cl)cc1)Nc1ccc(N2CCCC2)c(S(=O)(=O)Nc2ccccc2Cl)c1,0,9,87*,i,2,i
CCOC(=O)c1cnn(-c2sc(C(=O)OCC)c(C)c2C(=O)OCC)c1N,2,12,nt,100*,nt,i
C/C(=C\C(=O)c1ccccc1)Nc1ccc(Br)c(Cl)c1,-2,6,nt,25*,nt,i
CCc1nc2ccc(C(=O)N(C)CCCN(C)C)cn2c1N(C)C(=O)C1CCCCC1,-1,-3,nt,nt,nt,nt
O=C(NCCN1C(=O)S/C(=C/c2ccccc2)C1=O)C1CC(=O)N(Cc2ccccc2)C1 (stereo unspecified),-3,5,-4,nt,-18,i
COc1ccc(C(C(=O)NC2CCCCC2)N(C(=O)CCl)c2cccc(Cl)c2)cc1 (stereo unspecified),25*,1,99*,i,109*,i
CCOc1ccc(-n2c(SCC(=O)Nc3ccc(CC)cc3)nc3n[nH]c(C)c3c2=N)cc1,1,6,6,i,-11,-6.4*
O=[N+]([O-])c1ccc(N=Nc2ccc(O)cc2O)cc1,-1,-1,67,100*,83*,i
Cc1cc(C)nc(NC(=O)/C=C/c2cccs2)c1,-1,-1,6,i,86*,i
COc1ccc(NC(=O)COC(=O)C2CC2)cc1S(=O)(=O)N1CCCCC1,-1,0,-3,nt,nt,i
c1ccc(CCNc2nc(-c3ccccn3)nc3ccccc23)cc1,0,14,96*,i,43,i
CC1(C)Cc2c(C#N)c(NCC3CCCO3)nc(-c3ccco3)c2CO1 (stereo unspecified),-1,1,-7,i,nt,i
Cc1cc(C)cc(NC(=S)N(CCN2CCCCC2)Cc2ccco2)c1,-2,11,2,i,-3,i
Cc1ccccc1NC(=O)/C=C/c1ccc([N+](=O)[O-])s1,-2,2,120*,i,98*,i
CCOC(=O)Cn1cc(/C=C/[N+](=O)[O-])c2ccccc21,-1,-7,-4,i,-8,i
O=C(NCCc1cccc(Cl)c1)c1ccc(OC2CCN(Cc3ccccn3)CC2)cc1,-2,-3,nt,nt,nt,i
CC(Oc1ccc(Cl)cc1Cl)C(=O)Nc1ccc(S(=O)(=O)Nc2cnc3ccccc3n2)cc1 (stereo unspecified),nt,nt,-5,100*,31,nt

# Screening data as filed in PubChem BioAssay.
